Consider three compounds from ChEMBL document CHEMBL3769301, “Novel cis-selective and non-epimerisable C3 hydroxy azapodophyllotoxins targeting microtubules in cancer cells” (Eur J Med Chem, 2016).

Active and inactive are the calls of the source. The rule behind the calls is not given here.

What all share (assay type): cell-based
Test [1] deals with MCF7. Nature of the test: Inhibition of microtubule cytoskeleton polymerization in human MCF7 cells assessed as repolymerization at 250 nM cells preincubated on ice followed rewarmed to 37 degC in presence of compound for 30 mins by Hoechst 33342 staining-based confocal fluorescence microscopy. The procedure, abridged: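 No pre-treatment: after 42 h on coverslips, MCF-7 cells were held on ice for 30 min to depolymerise microtubules. A cold control set was fixed at once; the rest were rewarmed for 30 min at 37 °C/5% CO2 with 250 nM compound or 0.01% DMSO. All were fixed in methanol at −20 °C, stained for α-tubulin and Hoechst, and examined by confocal imaging. There were three independent experiments.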

In test [2] the test system is MCF7. Put plainly: Induction of microtubule cytoskeleton destabilization in human MCF7 cells assessed as shorter and more disorderd microtubule at 250 nM after 6 hrs by Hoechst 33342 staining-based confocal fluorescence microscopy. The procedure, abridged: (§1)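 MCF-7 cells in RPMI 1640 with 10% FBS were grown on glass coverslips for 42 h to 70–80% confluency. They were exposed to 250 nM compound or 0.01% DMSO for 6 h, then fixed in methanol at −20 °C for 10 min. Staining used anti-α-tubulin (1:2000) with Alexa488 secondary (1:400) and Hoechst 33342 (1 μg/ml), imaged by confocal microscopy (63x oil). There were three independent experiments, each in duplicate.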

The subject of test [3] is MCF7. Put plainly: Induction of microtubule cytoskeleton destabilization in human MCF7 cells assessed as uncongressed/misaligned chromosomes at 250 nM after 6 hrs by Hoechst 33342 staining-based confocal fluorescence microscopy. The procedure, abridged:
as §1

In test [4] the test system is MCF7. Put plainly: Induction of microtubule cytoskeleton destabilization in human MCF7 cells assessed as accumulation of binucleate cells at 250 nM after 6 hrs by Hoechst 33342 staining-based confocal fluorescence microscopy. The essentials:
as §1

Test [5] deals with MCF7. Nature of the test: Induction of microtubule cytoskeleton destabilization in human MCF7 cells assessed as abberation in spindle morphology and polarity at 250 nM after 6 hrs by Hoechst 33342 staining-based confocal fluorescence microscopy. The essentials: as §1
For test [6], the system named is MCF7. Put plainly: Induction of microtubule cytoskeleton destabilization in human MCF7 cells assessed as pyknosis at 250 nM after 6 hrs by Hoechst 33342 staining-based confocal fluorescence microscopy. The procedure, abridged: as §1
Test [7] deals with MCF7. Put plainly: Inhibition of microtubule cytoskeleton polymerization in human MCF7 cells assessed as repolymerization at 250 nM pretreated for 6 hrs followed by incubation for 30 mins on ice then rewarmed to 37 degC for 30 mins by Hoechst 33342 staining-based confocal fluorescence microscopy. The procedure, abridged: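 Pre-treatment: MCF-7 cells on coverslips were exposed to 250 nM compound or 0.01% DMSO for 6 h, then held at 4 °C on ice for 30 min. One set was fixed after cold depolymerisation; the others were returned to 37 °C/5% CO2 for 30 min to repolymerise. Cells were fixed in −20 °C methanol, stained for α-tubulin and Hoechst, and imaged by confocal microscopy. There were three independent experiments.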

Test [8] concerns MCF7. Put plainly: Induction of microtubule cytoskeleton destabilization in human MCF7 cells assessed as nuclear atypia at 250 nM after 6 hrs by Hoechst 33342 staining-based confocal fluorescence microscopy. The essentials: as §1

`O=C1OC[C@]2(O)Nc3c(c4cccnc4c4ncccc34)[C@@H](c3ccccc3C(F)(F)F)[C@@H]12` (mixture of isomers): the inhibition result in test [1] and in test [7] was “inactive” each time. Also, the outcome in test [2], in test [3], in test [4], in test [5], in test [6] and in test [8] was Active.

Turning to `O=C1OC[C@]2(O)Nc3c(c4cccnc4c4ncccc34)[C@@H](c3ccccc3OC(F)(F)F)[C@H]12` (mixture of isomers), the inhibition entry in test [1] and in test [7] was “inactive” each time. Moreover, the result in test [2], in test [3], in test [4], in test [5], in test [6] and in test [8] was Active.

Turning to `COc1cc([C@@H]2c3cc4c(cc3[C@H](O)[C@H]3COC(=O)[C@H]23)OCO4)cc(OC)c1OC`, the result in test [6] and in test [8] was Active.
